In ChEMBL document CHEMBL5033998, “Discovery of DDO-2213 as a Potent and Orally Bioavailable Inhibitor of the WDR5-Mixed Lineage Leukemia 1 Protein-Protein Interaction for the Treatment of MLL Fusion Leukemia” (J Med Chem, 2021):

Experiments:
[1] = Oral bioavailability in Sprague-Dawley rat at 10 mg/kg measured upto 24 hrs by LC-MS/MS analysis; format: ADME, organism-based; conditions: in vivo
How it was run: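 Bioavailability from paired rat groups (male SD, n = 3 each): 10 mg/kg oral vs 2 mg/kg i.v.; plasma sampled to 24 h and measured by LC-MS/MS.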

[2] = target: Protein arginine N-methyltransferase 5 (Homo sapiens, UniProt O14744); assay: Inhibition of PRMT5 (unknown origin) assessed as effect on H3R8/H4R3 methylation incubated for 30 mins by Alphascreen assay
How it was run: (§1)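 AlphaScreen: enzyme, SAM and compound mixed in 10 mM PBS for 30 min at room temperature; acceptor beads and substrate antibody added, 30 min at room temperature, then streptavidin donor beads; read on AlphaScreen reader.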

[3] = AUC (0 to t) in Sprague-Dawley rat at 2 mg/kg, iv measured upto 24 hrs by LC-MS/MS analysis; format: ADME, organism-based; set-up: route intravenous, dose 2 mg/kg, time <=24; conditions: in vivo
MV4-11 [4] = assay: Antitumor activity against human MV4-11 cells xenografted in Balb/c nude mouse assessed as tumor weight inhibition at 40 mg/kg, po administered daily for 21 days relative to control; format: functional; conditions: MV4-11, po, 504 h, time 21 day
How it was run: (§2)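 MV4-11 flank xenografts (~5 × 10^6 cells) in female BALB/c nude mice, 6 per group; daily oral dosing (40, 80, 120 mg/kg) or saline vehicle for 21 days, then tumors excised and weighed.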

[5] = AUC (0 to infinity) in Sprague-Dawley rat at 10 mg/kg, po measured upto 24 hrs by LC-MS/MS analysis; format: ADME, organism-based; set-up: route oral, dose 10 mg/kg, time <=24; conditions: in vivo
How it was run: (§3)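 Male SD rats, 6–8 weeks, 220 ± 30 g; single oral dose 10 mg/kg (n = 3). Plasma sampled at 0, 0.25, 0.5, 1, 2, 4, 6, 8 and 24 h, stored at −80 °C, quantified by LC-MS/MS; parameters reported as mean ± SEM.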

MOLM-13 = assay: Antiproliferative activity against human MOLM-13 cells assessed as cell viability incubated for 72 hrs by CCK8 assay; format: functional, cell-based; conditions: MOLM-13, 72 h
How it was run: (§4)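 Cells seeded at 3000–6000 per well, exposed to inhibitor at several concentrations for 72 h; viability read with CCK8 kit. MV4-11 and K562 grown in modified IMDM + 10% FBS, pen/strep; MOLM-13 in RPMI-1640 + 10% FBS; HUVEC in modified DMEM + 10% FBS; 37 °C, 5% CO2. IC50 as mean ± SD of three independent experiments.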

[6] = target: Histone-lysine N-methyltransferase 2A/WDR5 (Homo sapiens, UniProt P61964); assay: Inhibition of MLL1-WDR5 (unknown origin) protein-protein interaction using Thr-FAM as probe by fluorescence polarization competition assay
How it was run: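 Competitive FP with WDR5 and 10mer-Thr-FAM probe in 100 mM KH2PO4, 25 mM KCl, 0.01% Triton X-100, pH 6.5; read at λex 485 ± 25 nm, λem 535 ± 25 nm. IC50 from three independent replicates ± SD.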

[7] = target: WD repeat-containing protein 5 (Homo sapiens) (UniProt P61964); assay: Binding affinity to WDR5 (unknown origin) assessed as change in entropy by isothermal titration calorimetry assay
MV4-11 [8] = assay: Antitumor activity against human MV4-11 cells xenografted in Balb/c nude mouse assessed as tumor growth inhibition at 120 mg/kg, po administered daily for 21 days relative to control; format: functional; conditions: MV4-11, po, 504 h, time 21 day, read-out: TGI
How it was run: (§5)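 Female BALB/c nude mice (6–8 weeks) given ~5 × 10^6 MV4-11 cells in 0.2 mL PBS into the flank; at 100–150 mm3 randomized (6/group) to vehicle (0.9% saline) or 40, 80, 120 mg/kg oral (hydrochloride salt) daily for 21 days. Volume = length × width²/2 every other day; GI% = [1 − (TVt − TV0)/(CVt − CV0)] × 100%.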

[9] = target: Histone-lysine N-methyltransferase 2A (Homo sapiens, UniProt Q03164); assay: Inhibition of MLL1 (unknown origin) in human MV4-11 cells assessed as decrease in Hoxa9 mRNA level at 1 to 10 uM measured after 7 days by RT-PCR analysis; conditions: dose 1-10 µM, time 7.0 day
Histone-lysine N-methyltransferase 2A, sequence (Q03164 1-2718 limits assumed): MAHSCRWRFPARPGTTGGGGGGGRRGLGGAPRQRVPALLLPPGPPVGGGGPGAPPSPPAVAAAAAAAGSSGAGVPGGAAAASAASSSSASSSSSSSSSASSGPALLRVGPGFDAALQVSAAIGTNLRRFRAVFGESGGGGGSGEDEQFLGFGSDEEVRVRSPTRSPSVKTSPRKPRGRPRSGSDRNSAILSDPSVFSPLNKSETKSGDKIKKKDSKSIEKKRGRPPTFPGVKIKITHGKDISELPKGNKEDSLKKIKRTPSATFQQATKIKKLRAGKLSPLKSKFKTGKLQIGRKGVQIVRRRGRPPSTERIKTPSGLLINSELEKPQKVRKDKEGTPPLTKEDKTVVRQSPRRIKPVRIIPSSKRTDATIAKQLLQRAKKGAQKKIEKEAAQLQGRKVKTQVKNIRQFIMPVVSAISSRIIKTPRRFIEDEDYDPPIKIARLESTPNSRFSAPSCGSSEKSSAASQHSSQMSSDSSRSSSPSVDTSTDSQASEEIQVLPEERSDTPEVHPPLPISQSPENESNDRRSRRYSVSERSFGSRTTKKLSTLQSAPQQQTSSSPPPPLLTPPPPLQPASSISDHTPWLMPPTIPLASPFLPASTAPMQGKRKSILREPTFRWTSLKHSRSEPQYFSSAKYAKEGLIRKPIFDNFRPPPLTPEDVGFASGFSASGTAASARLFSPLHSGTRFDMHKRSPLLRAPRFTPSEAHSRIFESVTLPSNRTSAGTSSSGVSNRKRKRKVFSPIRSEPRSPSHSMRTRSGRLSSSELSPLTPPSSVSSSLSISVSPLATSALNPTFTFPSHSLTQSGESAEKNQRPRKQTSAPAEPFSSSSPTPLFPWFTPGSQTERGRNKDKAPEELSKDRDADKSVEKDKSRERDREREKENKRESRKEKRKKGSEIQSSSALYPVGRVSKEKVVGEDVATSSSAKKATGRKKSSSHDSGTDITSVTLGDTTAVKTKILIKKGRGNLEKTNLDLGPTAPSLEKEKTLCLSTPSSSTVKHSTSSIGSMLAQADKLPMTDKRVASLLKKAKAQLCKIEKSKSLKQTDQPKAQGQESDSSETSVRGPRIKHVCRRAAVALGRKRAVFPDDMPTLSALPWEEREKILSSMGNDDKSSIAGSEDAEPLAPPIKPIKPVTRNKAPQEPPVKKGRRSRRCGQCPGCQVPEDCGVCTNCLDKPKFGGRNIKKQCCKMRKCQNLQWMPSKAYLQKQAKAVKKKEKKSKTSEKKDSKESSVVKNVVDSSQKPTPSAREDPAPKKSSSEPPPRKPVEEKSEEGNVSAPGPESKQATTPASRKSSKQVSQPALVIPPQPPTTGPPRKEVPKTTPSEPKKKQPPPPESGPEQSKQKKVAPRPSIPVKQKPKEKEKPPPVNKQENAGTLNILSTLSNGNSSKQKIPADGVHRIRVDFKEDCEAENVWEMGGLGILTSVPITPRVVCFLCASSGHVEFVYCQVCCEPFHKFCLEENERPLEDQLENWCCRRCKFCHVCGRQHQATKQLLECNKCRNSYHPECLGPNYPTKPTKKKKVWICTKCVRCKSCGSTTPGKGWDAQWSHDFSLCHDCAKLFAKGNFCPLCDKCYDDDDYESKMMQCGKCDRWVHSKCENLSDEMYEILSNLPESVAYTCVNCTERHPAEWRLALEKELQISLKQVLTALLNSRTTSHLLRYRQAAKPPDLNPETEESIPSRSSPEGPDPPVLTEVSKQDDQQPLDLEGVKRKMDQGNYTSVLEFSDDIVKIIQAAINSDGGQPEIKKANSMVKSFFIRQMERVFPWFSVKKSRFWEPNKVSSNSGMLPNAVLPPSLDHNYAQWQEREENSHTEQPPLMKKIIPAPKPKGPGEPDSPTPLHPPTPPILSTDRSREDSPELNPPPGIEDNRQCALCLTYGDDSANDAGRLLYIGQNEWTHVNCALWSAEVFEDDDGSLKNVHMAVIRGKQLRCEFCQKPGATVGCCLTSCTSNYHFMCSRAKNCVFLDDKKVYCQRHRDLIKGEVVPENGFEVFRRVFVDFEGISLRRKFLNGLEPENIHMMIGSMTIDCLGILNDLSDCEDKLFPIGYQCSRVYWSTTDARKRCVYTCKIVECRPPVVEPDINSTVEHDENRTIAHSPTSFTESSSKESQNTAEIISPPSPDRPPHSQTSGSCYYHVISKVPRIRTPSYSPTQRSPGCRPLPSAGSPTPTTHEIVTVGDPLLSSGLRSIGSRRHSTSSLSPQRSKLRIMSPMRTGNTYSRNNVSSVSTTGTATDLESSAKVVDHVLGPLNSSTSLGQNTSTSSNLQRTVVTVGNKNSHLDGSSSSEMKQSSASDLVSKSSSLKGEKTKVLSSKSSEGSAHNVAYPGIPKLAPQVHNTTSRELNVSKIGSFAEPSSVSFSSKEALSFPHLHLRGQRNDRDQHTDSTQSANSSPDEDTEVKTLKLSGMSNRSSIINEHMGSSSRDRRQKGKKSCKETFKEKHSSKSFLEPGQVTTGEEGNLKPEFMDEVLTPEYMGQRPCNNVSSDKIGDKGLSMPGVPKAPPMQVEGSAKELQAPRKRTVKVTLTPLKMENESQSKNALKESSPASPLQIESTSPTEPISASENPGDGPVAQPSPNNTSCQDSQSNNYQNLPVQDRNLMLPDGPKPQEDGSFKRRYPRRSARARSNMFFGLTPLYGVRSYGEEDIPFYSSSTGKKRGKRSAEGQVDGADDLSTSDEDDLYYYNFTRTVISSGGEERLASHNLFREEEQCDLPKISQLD
Histone-lysine N-methyltransferase 2A, sequence (Q03164 2719-3969 limits assumed): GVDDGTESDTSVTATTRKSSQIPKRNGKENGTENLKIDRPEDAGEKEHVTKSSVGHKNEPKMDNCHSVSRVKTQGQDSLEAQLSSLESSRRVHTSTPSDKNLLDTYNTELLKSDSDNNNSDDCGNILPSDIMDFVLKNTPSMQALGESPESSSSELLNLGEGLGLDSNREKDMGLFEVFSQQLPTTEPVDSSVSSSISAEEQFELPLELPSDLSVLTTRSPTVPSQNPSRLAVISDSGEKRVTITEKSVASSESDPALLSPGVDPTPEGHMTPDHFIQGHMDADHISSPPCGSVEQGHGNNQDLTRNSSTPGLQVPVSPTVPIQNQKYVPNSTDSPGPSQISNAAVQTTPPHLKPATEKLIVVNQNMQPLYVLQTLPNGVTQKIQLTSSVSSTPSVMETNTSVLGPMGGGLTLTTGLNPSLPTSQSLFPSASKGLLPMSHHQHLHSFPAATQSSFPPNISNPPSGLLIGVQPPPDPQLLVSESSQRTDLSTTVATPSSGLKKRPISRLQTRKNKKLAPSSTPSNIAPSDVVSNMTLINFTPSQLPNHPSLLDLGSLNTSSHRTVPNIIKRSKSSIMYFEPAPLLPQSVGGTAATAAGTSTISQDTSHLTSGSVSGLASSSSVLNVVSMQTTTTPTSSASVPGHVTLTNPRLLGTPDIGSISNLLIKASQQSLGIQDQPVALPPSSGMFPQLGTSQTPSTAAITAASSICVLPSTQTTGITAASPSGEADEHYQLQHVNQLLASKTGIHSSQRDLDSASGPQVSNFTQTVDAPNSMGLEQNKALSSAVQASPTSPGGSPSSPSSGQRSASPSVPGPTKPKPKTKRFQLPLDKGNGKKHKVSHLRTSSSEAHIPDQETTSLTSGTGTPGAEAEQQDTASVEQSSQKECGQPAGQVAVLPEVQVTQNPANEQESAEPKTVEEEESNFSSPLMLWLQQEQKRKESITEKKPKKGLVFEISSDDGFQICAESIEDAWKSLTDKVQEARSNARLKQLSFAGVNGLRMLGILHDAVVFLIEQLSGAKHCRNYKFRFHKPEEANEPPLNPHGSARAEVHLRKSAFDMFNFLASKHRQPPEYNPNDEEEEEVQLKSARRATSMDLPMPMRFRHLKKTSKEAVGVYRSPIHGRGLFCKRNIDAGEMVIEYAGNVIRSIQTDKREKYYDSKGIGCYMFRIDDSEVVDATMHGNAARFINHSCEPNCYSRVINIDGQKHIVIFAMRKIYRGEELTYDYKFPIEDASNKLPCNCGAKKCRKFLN

[10] = Metabolic stability in rat liver microsomes assessed as half life at 1 uM in presence of NADPH by LC-MS/MS analysis; format: ADME, Microsome
How it was run: (§6)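 Compound at 1 μM preincubated 5 min at 37 °C with human or rat liver microsomes (0.7 mg/mL) in 100 mM PBS pH 7.4; reaction started with 1 mM NADPH.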

MV4-11 [11] = assay: Antitumor activity against human MV4-11 cells xenografted in Balb/c nude mouse assessed as tumor growth inhibition at 40 mg/kg, po administered daily for 21 days relative to control; format: functional; conditions: MV4-11, po, 504 h, time 21 day, read-out: TGI; how it was run: as §5
[12] = Metabolic stability in human liver microsomes assessed as clearance at 1 uM in presence of NADPH by LC-MS/MS analysis; format: ADME, Microsome; how it was run: as §6
[13] = target: Histone-lysine N-methyltransferase EZH2 (Homo sapiens, UniProt Q15910); assay: Inhibition of EZH2 (unknown origin) assessed as effect on H3K27 methylation incubated for 30 mins by Alphascreen assay; how it was run: as §1
Histone-lysine N-methyltransferase EZH2, sequence (Q15910 whole entry): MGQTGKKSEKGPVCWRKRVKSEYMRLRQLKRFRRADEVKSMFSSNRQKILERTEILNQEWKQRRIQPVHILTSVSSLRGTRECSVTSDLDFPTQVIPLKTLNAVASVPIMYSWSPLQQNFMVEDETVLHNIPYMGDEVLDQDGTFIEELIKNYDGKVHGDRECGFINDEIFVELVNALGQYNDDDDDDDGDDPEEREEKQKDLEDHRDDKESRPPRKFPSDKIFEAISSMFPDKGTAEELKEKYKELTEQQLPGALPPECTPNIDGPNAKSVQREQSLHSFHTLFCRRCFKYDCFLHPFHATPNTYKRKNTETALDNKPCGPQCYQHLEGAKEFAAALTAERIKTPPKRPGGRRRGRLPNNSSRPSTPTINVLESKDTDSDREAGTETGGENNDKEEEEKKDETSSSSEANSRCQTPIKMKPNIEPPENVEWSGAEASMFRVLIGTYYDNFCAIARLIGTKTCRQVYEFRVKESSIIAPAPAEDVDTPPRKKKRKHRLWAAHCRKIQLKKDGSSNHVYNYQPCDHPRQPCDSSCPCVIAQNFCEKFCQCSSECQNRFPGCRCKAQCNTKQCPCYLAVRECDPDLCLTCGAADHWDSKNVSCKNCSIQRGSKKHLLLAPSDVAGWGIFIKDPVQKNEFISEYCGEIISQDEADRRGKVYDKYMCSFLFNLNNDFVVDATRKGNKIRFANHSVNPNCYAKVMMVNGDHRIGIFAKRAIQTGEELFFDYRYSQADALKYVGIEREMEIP

[14] = Permeability of compound at pH 7.4 incubated for 4 hrs by PAMPA assay; format: ADME; conditions: read-out: permeability
How it was run: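 Double-sink PAMPA: compound diluted in pH 7.4 donor buffer, permeation through artificial membrane to acceptor over 4 h at 25 °C; donor and acceptor read by UV; mean ± SD of three independent experiments.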

MV4-11 [15] = assay: Antitumor activity against human MV4-11 cells xenografted in Balb/c nude mouse assessed as tumor weight inhibition at 120 mg/kg, po administered daily for 21 days relative to control; format: functional; conditions: MV4-11, po, 504 h; how it was run: as §2
[16] = Half life in Sprague-Dawley rat at 10 mg/kg, po measured upto 24 hrs by LC-MS/MS analysis; format: ADME, organism-based; conditions: in vivo; how it was run: as §3
K562 = assay: Antiproliferative activity against human K562 cells assessed as cell viability incubated for 72 hrs by CCK8 assay; format: functional, cell-based; conditions: K562, 72 h; how it was run: as §4
[17] = Metabolic stability in rat liver microsomes assessed as clearance at 1 uM in presence of NADPH by LC-MS/MS analysis; format: ADME, Microsome; how it was run: as §6
[18] = target: T1, N-lysine methyltransferase KMT5A (Homo sapiens, UniProt Q9NQR1); assay: Inhibition of SET8 (unknown origin) assessed as effect on H4K20 methylation incubated for 30 mins by Alphascreen assay; how it was run: as §1
T1 sequence (Q9NQR1 whole entry): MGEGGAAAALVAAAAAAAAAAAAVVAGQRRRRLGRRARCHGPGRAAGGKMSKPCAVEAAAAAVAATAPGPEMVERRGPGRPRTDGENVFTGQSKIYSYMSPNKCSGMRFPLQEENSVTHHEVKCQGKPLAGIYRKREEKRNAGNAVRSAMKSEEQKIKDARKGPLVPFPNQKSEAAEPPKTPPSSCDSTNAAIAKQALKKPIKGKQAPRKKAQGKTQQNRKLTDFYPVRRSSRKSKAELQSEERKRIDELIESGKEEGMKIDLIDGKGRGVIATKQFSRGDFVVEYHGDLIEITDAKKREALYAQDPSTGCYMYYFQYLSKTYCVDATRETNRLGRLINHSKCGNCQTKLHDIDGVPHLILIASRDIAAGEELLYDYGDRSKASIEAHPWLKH

bioavailability [1]: 82.1%
IC50 [2]: > 100 µM
AUC(0-t) at 24 h [3]: 411 ng·h/mL
AUC(0-inf) [5]: 1740 ng·h/mL
IC50 (MOLM-13): 13.1 µM
IC50 [6]: 0.029 µM
-TdeltaS [7]: 2.51 kcal/mol
inhibition [9]: Dose-Dependent Effect
half-life at 1 µM [10]: 1.1 h
CLH [12]: 14.1 µL/min/mg
IC50 [13]: > 100 µM
Papp at 4 h [14]: 20.2 ×10⁻⁶ cm/s
half-life [16]: 4.94 h
IC50 (K562): > 100 µM
CLH [17]: 15 µL/min/mg
IC50 [18]: > 100 µM
Structure (SMILES): CN1CCN(c2cc(F)c(-c3ccc(C(=O)N(C)C)cc3)cc2Nc2ncnc(Cl)c2N)CC1
inhibition in vivo at 40 mg/kg (MV4-11 [4]): 36.4%
inhibition in vivo at 120 mg/kg (MV4-11 [8]): 54.5%
inhibition in vivo at 40 mg/kg (MV4-11 [11]): 39.4%
inhibition in vivo at 120 mg/kg (MV4-11 [15]): 56.8%
